# In ChEMBL document CHEMBL3272319, “Alkyl streptozotocin analogues with improved biological activities” (J Med Chem, 1976):
# Columns and labels:
# [1] = Antitumor activity against mouse S180A allografted in ICR mouse assessed as tumor growth at 50 mg/kg, ip qd for 5 days measured on day 7 relative to control; type: functional; settings: route intraperitoneal
# How it was run: (§1)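 Ascites Sarcoma 180 (1 × 10^7 cells) implanted into ICR mice, six animals per group. Five daily ip injections in saline (days 1–5). Sacrificed day 7. T/C % computed from total packed cell volume (ascites volume × PCV) vs controls. Grades: 100-66 = -, 65-41 = +, 40-11 = ++, 10-0 = +++.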
# Mus musculus [2] = test: Toxicity in ICR mouse allografted with mouse S180A assessed as mortality at 50 mg/kg, ip qd for 5 days; type: organism-based; design: dose 50 mg/kg, route intraperitoneal; settings: in vivo, 120 h
# How it was run: (§2)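 Ascites Sarcoma 180 (1 × 10^7 cells) implanted into ICR mice, six per group; compound in saline ip once daily days 1-5; sacrifice on day 7; total packed cell volume (ascites volume × PCV) compared with controls as T/C %; mortality recorded.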
# Ehrlich [3] = test: Antitumor activity against mouse EAC allografted in ICR mouse assessed as tumor growth at 150 mg/kg, ip qd for 5 days measured on day 7 relative to control; type: functional; settings: route intraperitoneal
# How it was run: (§3)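 Ehrlich ascites carcinoma (1 × 10^7 cells) implanted into ICR mice, six per group. Drug in saline ip, qd days 1–5. Mice killed day 7. Total packed cell volume = ascites volume × % packed cell volume; T/C % = TPCV treated/control × 100. Activity graded from T/C.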
# Mus musculus [4] = test: Toxicity in ICR mouse allografted with mouse EAC assessed as mortality at 150 mg/kg, ip qd for 5 days; type: organism-based; design: dose 150 mg/kg, route intraperitoneal; settings: in vivo, 120 h
# How it was run: (§4)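 Ehrlich ascites carcinoma (1 × 10^7 cells) implanted into ICR mice, six per group; compound ip daily for 5 days; mice sacrificed day 7; tumour burden as total packed cell volume (ascites volume × PCV), T/C % vs controls; mortality recorded.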
# L1210 [5] = test: Antitumor activity against mouse L1210 cells allografted in BDF1 mouse assessed as increase in host lifespan at 50 mg/kg, ip qd for 5 days relative to control; type: functional; settings: 120 h, route intraperitoneal
# How it was run: (§5)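 L1210 (1 × 10^5 cells) implanted into BDF1 mice, six per group; compound in saline ip once daily days 1-5; effect read as % increase in life span, ILS = [(treated life span/control life span) − 1] × 100.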
# Mus musculus [6] = test: Toxicity in BDF1 mouse allografted with mouse L1210 cells assessed as mortality at 50 mg/kg, ip qd for 5 days; type: organism-based; design: dose 50 mg/kg, route intraperitoneal; settings: in vivo, 120 h; how it was run: as §5
# [7] = (§6) Acute toxicity in ip dosed JCL-ICR mouse assessed as animal death; type: organism-based; settings: JCL-ICR, in vivo
# How it was run: (§7)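 Groups of ten female JCL-ICR mice given single ip dose in physiological saline; deaths followed over 7 days; LD50 (and LD10) derived by Litchfield–Wilcoxon method.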
# Mus musculus [8] = test: as §6; type: organism-based; settings: in vivo; how it was run: as §7
# Mus musculus [9] = test: Ratio of compound LD10 to streptozotocin LD10 for JCL-ICR mouse; type: ADME, organism-based; settings: in vivo
# [10] = Ratio of compound LD50 to streptozotocin LD50 for JCL-ICR mouse; type: ADME, organism-based; settings: in vivo
# Rattus norvegicus [11] = test: Diabetogenic activity in iv dosed Wistar rat assessed as increase in blood sugar level administered as single dose by glucose oxidase method; type: ADME, organism-based; settings: in vivo
# How it was run: (§8)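 Male Wistar rats, about 200 g, five per group, fasted 16 h. Single iv dose into the femoral vein in physiological saline, equimolar across compounds. Caudal-vein blood sampled at set times over 24 h. Sugar measured by glucose oxidase.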
# [12] = Antitumor activity against mouse S180A allografted in ICR mouse assessed as tumor growth at 25 mg/kg, ip qd for 5 days measured on day 7 relative to control; type: functional; settings: route intraperitoneal; how it was run: as §1
# Mus musculus [13] = test: Toxicity in ICR mouse allografted with mouse S180A assessed as mortality at 25 mg/kg, ip qd for 5 days; type: organism-based; design: dose 25 mg/kg, route intraperitoneal; settings: in vivo, 120 h; how it was run: as §2
# Ehrlich [14] = test: Antitumor activity against mouse EAC allografted in ICR mouse assessed as tumor growth at 125 mg/kg, ip qd for 5 days measured on day 7 relative to control; type: functional; settings: route intraperitoneal; how it was run: as §3
# Mus musculus [15] = test: Toxicity in ICR mouse allografted with mouse EAC assessed as mortality at 125 mg/kg, ip qd for 5 days; type: organism-based; design: dose 125 mg/kg, route intraperitoneal; settings: in vivo, 120 h; how it was run: as §4
# Rattus norvegicus [16] = test: Diabetogenic activity in Wistar rat assessed as increase in blood sugar level at 68 mg/kg, iv administered as single dose by glucose oxidase method; type: ADME, organism-based; design: dose 68 mg/kg, route intravenous; settings: in vivo; how it was run: as §8
# Bacillus subtilis = test: Antibacterial activity against Bacillus subtilis ATCC 6633 assessed as growth inhibition after 18 hrs by broth dilution method; type: functional; settings: ATCC 6633, 18 h
# How it was run: (§9)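 Twofold serial dilutions in heart infusion broth. Inoculum was a 24-h heart infusion broth culture diluted 100-fold in physiological saline. Tubes incubated 30 °C for 18 h; the table footnote gives 32 °C for 24 h. MIC in µg/ml is the lowest level giving complete growth inhibition.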
# Escherichia coli = test: Antibacterial activity against Escherichia coli NIHJ JC-2 assessed as growth inhibition after 18 hrs by broth dilution method; type: functional; settings: NIHJ JC-2, 18 h; how it was run: as §9
# Klebsiella pneumoniae = test: Antibacterial activity against Klebsiella pneumoniae ATCC 10031 assessed as growth inhibition after 18 hrs by broth dilution method; type: functional; settings: ATCC 10031, 18 h; how it was run: as §9
# Proteus vulgaris = test: Antibacterial activity against Proteus vulgaris AHU 1469 assessed as growth inhibition after 18 hrs by broth dilution method; type: functional; settings: AHU 1469, 18 h; how it was run: as §9
# Pseudomonas fluorescens = test: Antibacterial activity against Pseudomonas fluorescens NIHJ B-254 assessed as growth inhibition after 18 hrs by broth dilution method; type: functional; settings: NIHJ B-254, 18 h; how it was run: as §9
# Salmonella typhi = test: Antibacterial activity against Salmonella typhi IFM 3020 assessed as growth inhibition after 18 hrs by broth dilution method; type: functional, Salmonella enterica subsp. enterica serovar Typhi; settings: Salmonella enterica, IFM 3020, 18 h
# How it was run: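 Twofold serial dilutions in heart infusion broth; inoculum from 24 h heart infusion broth culture diluted 100-fold in physiological saline; tubes incubated 30 °C for 18 h; MIC (µg/ml) = lowest level giving complete growth inhibition.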
# Micrococcus luteus = test: Antibacterial activity against Sarcina lutea ATCC 9341 assessed as growth inhibition after 18 hrs by broth dilution method; type: functional; settings: ATCC 9341, 18 h; how it was run: as §9
# Shigella sonnei = test: Antibacterial activity against Shigella sonnei assessed as growth inhibition after 18 hrs by broth dilution method; type: functional; how it was run: as §9
# Staphylococcus aureus = test: Antibacterial activity against Staphylococcus aureus FDA 209P JC-1 assessed as growth inhibition after 18 hrs by broth dilution method; type: functional; settings: FDA 209P JC-1, 18 h; how it was run: as §9
# Enterococcus faecalis = test: Antibacterial activity against Streptococcus faecalis ATCC 10541 assessed as growth inhibition after 18 hrs by broth dilution method; type: functional; settings: ATCC 10541, 18 h; how it was run: as §9
# L1210 [17] = test: Antitumor activity against mouse L1210 cells allografted in BDF1 mouse assessed as increase in host lifespan at 100 mg/kg, ip qd for 5 days relative to control; type: functional; settings: 120 h, route intraperitoneal; how it was run: as §5
# Mus musculus [18] = test: Toxicity in BDF1 mouse allografted with mouse L1210 cells assessed as mortality at 100 mg/kg, ip qd for 5 days; type: organism-based; design: dose 100 mg/kg, route intraperitoneal; settings: in vivo, 120 h; how it was run: as §5
# Rattus norvegicus [19] = test: Diabetogenic activity in Wistar rat assessed as increase in blood sugar level at 71.4 mg/kg, iv administered as single dose by glucose oxidase method; type: ADME, organism-based; design: dose 71.4 mg/kg, route intravenous; settings: in vivo; how it was run: as §8
SMILES,T/C [1] [%],Activity (Mus musculus [2]),ILS at 50 mg/kg (L1210 [5]) [%],Activity (Mus musculus [6]),LD50 [7] [mg/kg],LD10 (Mus musculus [8]) [mg/kg],Ratio (Mus musculus [9]),selectivity ratio [10],Activity (Rattus norvegicus [11]),T/C [12] [%],Activity (Mus musculus [13]),T/C (Ehrlich [14]) [%],Activity (Mus musculus [15]),further results
CCCCO[C@H]1O[C@H](CO)[C@@H](O)[C@H](O)[C@H]1NC(=O)N(C)N=O,20,Non-toxic,30,Non-toxic,2000,1200,2,2,Non-toxic,,,,,T/C (Ehrlich [3]): 16%; Activity (Mus musculus [4]): Non-toxic
CCCCO[C@@H]1O[C@H](CO)[C@@H](O)[C@H](O)[C@H]1NC(=O)N(C)N=O,,,33,Non-toxic,1580,1100,2,2,Non-toxic,40,Non-toxic,,,T/C (Ehrlich [3]): 4%; Activity (Mus musculus [4]): Non-toxic
CCCCO[C@H]1O[C@H](CO)[C@@H](O)[C@H](O)[C@H]1NC(=O)N(CCCC)N=O,80,Non-toxic,,,660,410,2,2,Non-toxic,,,53,Non-toxic,
CO[C@H]1O[C@H](CO)[C@@H](O)[C@H](O)[C@H]1NC(=O)N(C)N=O,,,35,Non-toxic,1930,1380,2,2,,37,Non-toxic,,,T/C (Ehrlich [3]): 16%; Activity (Mus musculus [4]): Non-toxic; Activity (Rattus norvegicus [16]): Non-toxic; MIC (Bacillus subtilis): > 1000 µg/mL; MIC (Escherichia coli): > 1000 µg/mL; MIC (Klebsiella pneumoniae): > 1000 µg/mL; MIC (Proteus vulgaris): > 1000 µg/mL; MIC (Pseudomonas fluorescens): > 1000 µg/mL; MIC (Salmonella typhi): > 1000 µg/mL; MIC (Micrococcus luteus): > 1000 µg/mL; MIC (Shigella sonnei): > 1000 µg/mL; MIC (Staphylococcus aureus): > 1000 µg/mL; MIC (Enterococcus faecalis): > 1000 µg/mL
CCCN(N=O)C(=O)N[C@H]1[C@@H](OC)O[C@H](CO)[C@@H](O)[C@@H]1O,55,Non-toxic,,,,,,,Non-toxic,,,61,Non-toxic,
CCCN(N=O)C(=O)N[C@H]1[C@H](OC)O[C@H](CO)[C@@H](O)[C@@H]1O,69,Non-toxic,,,,,,,Non-toxic,,,72,Non-toxic,ILS at 100 mg/kg (L1210 [17]): 7%; Activity (Mus musculus [18]): Non-toxic
CCCCN(N=O)C(=O)N[C@H]1[C@H](OC)O[C@H](CO)[C@@H](O)[C@@H]1O,54,Non-toxic,12,Non-toxic,,,,,Non-toxic,,,52,Non-toxic,
CCO[C@@H]1O[C@H](CO)[C@@H](O)[C@H](O)[C@H]1NC(=O)N(C)N=O,,,,,2050,1550,2,2,,37,Non-toxic,,,Activity (Rattus norvegicus [19]): Non-toxic; MIC (Bacillus subtilis): > 1000 µg/mL; MIC (Escherichia coli): > 1000 µg/mL; MIC (Klebsiella pneumoniae): > 1000 µg/mL; MIC (Proteus vulgaris): > 1000 µg/mL; MIC (Pseudomonas fluorescens): > 1000 µg/mL; MIC (Salmonella typhi): > 1000 µg/mL; MIC (Micrococcus luteus): > 1000 µg/mL; MIC (Shigella sonnei): > 1000 µg/mL; MIC (Staphylococcus aureus): > 1000 µg/mL; MIC (Enterococcus faecalis): > 1000 µg/mL
CCO[C@H]1O[C@H](CO)[C@@H](O)[C@H](O)[C@H]1NC(=O)N(CC)N=O,63,Non-toxic,,,,,,,Non-toxic,,,60,Non-toxic,ILS at 100 mg/kg (L1210 [17]): 14%; Activity (Mus musculus [18]): Non-toxic
CCO[C@@H]1O[C@H](CO)[C@@H](O)[C@H](O)[C@H]1NC(=O)N(CC)N=O,59,Non-toxic,,,,,,,Non-toxic,,,,,ILS at 100 mg/kg (L1210 [17]): 10%; Activity (Mus musculus [18]): Non-toxic
CCCO[C@H]1O[C@H](CO)[C@@H](O)[C@H](O)[C@H]1NC(=O)N(C)N=O,,,29,Non-toxic,1470,1020,2,2,Non-toxic,32,Non-toxic,37,Non-toxic,
